# GalR3 antag – blocks the human galanin receptor 3; O60755; HEK293 GalR3-CNG cAMP membrane potential fluorescence; galR3 body fused to GalR1 C-terminus; inhibition, % at 3 µM; hit rate 0.44% among 360,000; AID 651719;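 active = inhibition above the screen-wide average plus 3 SD, cut at about 13% in these data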;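 also: forskolin and galanin both at EC90 stimulate the cells; cAMP rise reported by CNG channel membrane potential dye signal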
# Target sequence (O60755 1-299 limits assumed): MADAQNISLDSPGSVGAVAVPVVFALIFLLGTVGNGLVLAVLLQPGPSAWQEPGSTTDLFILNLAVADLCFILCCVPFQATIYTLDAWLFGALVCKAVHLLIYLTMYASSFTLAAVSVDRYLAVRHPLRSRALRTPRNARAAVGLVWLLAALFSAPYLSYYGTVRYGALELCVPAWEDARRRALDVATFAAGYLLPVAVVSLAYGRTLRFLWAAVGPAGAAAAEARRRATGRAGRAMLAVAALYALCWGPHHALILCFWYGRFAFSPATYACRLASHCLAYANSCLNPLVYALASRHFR
# NR2E3 ag-1 – human photoreceptor-specific nuclear receptor agonism; inhibition of corepressor binding, % at 3.98 µM; CHO-S Gal4-NCOR/VP16-NR2E3 two-hybrid, luciferase; AID 602229; hit rate 0.35% among 360,000; Q9Y5X4;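 active = inhibition above the mean of all tested compounds plus 3 SD, cut at about 70% in these data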;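 also: higher means lower luciferase signal from less NR2E3 corepressor binding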
# CHT inh – inhibitors of human choline transporter CHT; Q9GZV3; CHT-expressing cells, membrane potential dye, choline response; hits give low values; B-score at 10 µM; hit rate 0.86% among 310,000; AID 488975;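 active = B-score over 3 SD under the library average, and starting fluorescence ratio not unusually high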;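 also: choline stimulus applied at its EC90 after an EC20 pre-addition; B-score computed on integrated fluorescence ratio after choline addition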
# CHT allo act – allosterically activates the human high affinity choline transporter | Q9GZV3 | CHT-expressing cells, membrane potential dye, choline EC20; hits give high values; LV-AA mutant CHT in HEK293 cells | B-score at 10 µM | hit rate 0.49% among 310,000;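 active = initial fluorescence not abnormally high and integrated response B-score, plate-corrected, over 3 SD above library mean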
# COUP-TFII inh – inhibitors of human COUP-TFII (NR2F2). inhibition, % at 8.6 µM. AID 686940. HEK293T NGFI-A luciferase reporter, luminescence. hit rate 0.7% among 370,000;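 active = inhibition above a per-plate cutoff, mean inhibition of test wells between control levels plus 3 SD, cut at about 38% in these data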;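 also: cells cotransfected with COUP-TFII expression vector driving the NGFI-A reporter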
# Target sequence (P24468 whole entry, looked up): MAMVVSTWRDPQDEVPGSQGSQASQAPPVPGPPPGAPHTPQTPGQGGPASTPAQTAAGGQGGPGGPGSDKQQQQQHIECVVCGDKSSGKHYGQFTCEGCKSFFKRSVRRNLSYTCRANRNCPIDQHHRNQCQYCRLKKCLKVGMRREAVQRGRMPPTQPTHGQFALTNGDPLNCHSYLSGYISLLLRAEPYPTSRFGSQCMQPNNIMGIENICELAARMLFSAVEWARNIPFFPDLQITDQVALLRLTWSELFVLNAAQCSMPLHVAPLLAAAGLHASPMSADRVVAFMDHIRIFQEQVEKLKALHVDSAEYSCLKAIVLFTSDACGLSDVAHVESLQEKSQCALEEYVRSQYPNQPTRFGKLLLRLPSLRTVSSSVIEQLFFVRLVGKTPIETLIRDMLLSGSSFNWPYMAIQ
# NR2E3 ag-2 – NR2E3 (human) agonism. Q9Y5X4. GST-NR2E3/biotin-RetCOR TR-FRET, 1536-well. inhibition of corepressor binding, % at 4.78 µM. hit rate 0.12% among 320,000. AID 2300;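 active = percent inhibition above the cutoff of mean plus 3 SD of all tested compounds, set per screening campaign, cut at about 20% in these data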
#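 Material – GST-tagged NR2E3 plus biotinylated RetCOR corepressor · Quantity – NR2E3 fusion 1.35 nM · Times – 5 h incubation at 4 °C · Medium – pH 7.5 Tris-based buffer · Technique – TR-FRET, Eu(K)-anti-GST donor, streptavidin-D2 acceptor, ex 340, em 617/671 nm · Benchmarks – high control biotin, low control 0.6% DMSO · Format – 1536-well plates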
# CHT activ conf – human CHT activation, confirmatory screen | shares compounds with CHT allo act | CHT-expressing cells, membrane potential dye fluorescence (FDSS); % of choline EC20–EC90 response window; HEK293 expressing CHT LV-AA mutant; choline added at its EC20 | activation, % at 10 µM | hit rate 91% among 2,500 | AID 504833;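 active = primary screen active, with duplicate mean activation above negative control mean plus 3 SD, cut at about 11% in these data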
# HEK293 MP dye – CHT activator counter-screen hit in parental HEK293 cells; hit rate 62% among 2,500; membrane potential dye fluorescence (FDSS); measured after EC20 choline addition; shares compounds with CHT allo act; ratio readout change at 10 µM, hits read low;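 active = duplicate-averaged ratio beyond 3 SD from buffer wells, up or down, though filed actives are nearly all decreases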
# Hits are given with their value; i = inactive; nt = not tested or not shown. In the library only some 2.3% were active in any assay of this set; here they are far more common.
SMILES,GalR3 antag,NR2E3 ag-1,CHT inh,CHT allo act,COUP-TFII inh,NR2E3 ag-2,CHT activ conf,HEK293 MP dye
Cc1ccc(-c2nn(C)c(=O)c3ccccc23)cc1CN1CCCCC1,i,i,i,8.7,i,i,27,-52
N#C/C(=C/c1ccc(Sc2nc3ccccc3[nH]2)o1)c1cccc(F)c1,i,i,i,i,i,i,nt,nt
Cc1ccccc1OCc1n(CC(=O)OC2CC(C)CCC2C(C)C)c2ccccc2[n+]1C (stereo not given),i,i,i,i,i,i,14,i
O=C1CC2(CCN(C(=O)c3c(F)cccc3Cl)CC2)Oc2ccccc21,i,i,i,8.7,i,i,i,i
Cc1ccc(NC(=O)Cn2nnc(-c3ccncc3)n2)cc1C,nt,nt,nt,nt,i,nt,nt,nt
CN1CCN(c2nc(C#N)cc(-c3ccccc3)n2)CC1,i,i,i,i,i,i,23,-23
COCCNc1ccnc2c(Cl)cccc12,i,i,i,6.3,i,i,57,-61
Cc1ccc(-c2nc3ncccn3c2NC2CCCCC2)o1,i,i,i,i,i,i,36,i
N=c1c2c3c(sc2ncn1CCN1CCOCC1)CCCCC3,i,i,i,i,i,i,68.6,-32.3
CCCCCCCCCCOC(=O)Cn1c(COc2ccccc2C)[n+](C)c2ccccc21,nt,i,i,14,nt,i,i,-46
Cn1c(N)c(C(=O)COc2ccc(C#N)cc2)c(=O)n(C)c1=O,i,i,i,i,i,i,38,-36
C[C@@H](CO)N(CCc1cn(Cc2ccccc2)nn1)S(=O)(=O)c1ccccc1Br,nt,nt,nt,nt,i,nt,nt,nt
Cc1ccc(NC(=O)c2cccc(Oc3ccc([N+](=O)[O-])cc3)c2)c(C(=O)O)c1,i,i,i,i,i,i,nt,nt
Nc1cc2nc3ccccc3oc-2cc1=O,i,i,i,6.8,i,i,13,-38
C=CCNC(=O)N1CCN(Cc2nc3ccccc3c(=O)[nH]2)CC1,nt,nt,nt,nt,i,nt,nt,nt
COc1ccc(C(=O)C[n+]2ccc3ccccc3c2C)cc1,i,i,i,i,i,i,47.9,-31.8
CCOc1ccc(NS(=O)(=O)c2cc(OC)ccc2OC)cc1,i,i,i,i,i,i,nt,nt
CCCc1cc(=O)oc2c3c(cc(OCC(=O)NCC4CCC(C(=O)O)CC4)c12)OC(C)(C)CC3 (stereo not given),i,i,i,i,i,i,i,i
CCN1CCN(c2cc(C)c3cc(NC(=O)c4ccncc4)ccc3n2)CC1,i,i,i,i,i,i,43,-26
CC(=O)c1ccc(NC(=O)CN2C(=O)/C(=C/C=C/c3ccccc3)SC2=S)cc1,i,i,i,i,i,i,nt,nt
N#Cc1ccc(/C=C2\CC3(OC(=O)C4CCCCC4)CCCN2C3)cc1 (stereo not given),nt,nt,nt,nt,i,nt,nt,nt
CNC(=S)Nc1ccc(Cc2ccncc2)cc1,i,i,i,i,i,i,nt,nt
Cc1ccc(Cn2cc(CN3[C@@H](CC(C)C)COc4cccc(F)c4S3(=O)=O)nn2)cc1,nt,nt,nt,nt,i,nt,nt,nt
Cc1cc(C(=O)COC(=O)c2ccc(N)c([N+](=O)[O-])c2)c(C)n1Cc1ccc2c(c1)OCO2,i,i,i,i,i,i,nt,nt
O=C(Cn1ncc2c3ccccc3n(Cc3ccccc3F)c2c1=O)NCCCN1CCCC1=O,i,i,i,i,i,i,nt,nt
SMILES,GalR3 antag,NR2E3 ag-1,CHT inh,CHT allo act,COUP-TFII inh,NR2E3 ag-2,CHT activ conf,HEK293 MP dye
CN1CCCC1CCNc1ccc2c(=O)c3ccccc3oc2c1 (stereo not given),i,i,i,6.44,i,i,53.1,-21.9
CN(C)CCNC(=O)c1onc(CSc2ccc(F)cc2)c1C(=O)NCCN(C)C,i,i,i,6.7,i,i,17.5,-20.5
CN(C)CCCN(C(=O)c1ccco1)c1nc2c(F)cccc2s1,i,i,i,i,i,i,45.1,-58.2
CC(=O)COc1ccccc1OC(=O)c1ccco1,i,i,i,i,i,i,i,i
Cc1cc(Nc2ccccc2O)c2ccccc2n1,i,i,i,6.7,i,i,39,-37
CCCC1CCC2(CC1)CCC2OC(=O)Nc1cccc(C(F)(F)F)c1 (stereo not given),nt,nt,nt,nt,i,nt,nt,nt
Cc1c(C)n(CCN(C)C)c2ncnc(NCc3ccccc3)c12,i,i,i,i,i,i,46.0,-47.9
C=CCn1c(SCC(=O)NCc2ccco2)nnc1C1CCCCC1,i,i,i,i,i,i,nt,nt
CC[n+]1ccc(C[n+]2ccccc2)c2ccccc21,i,i,i,11.4,i,i,84.6,-87.4
CCCCN(C)CCNS(=O)(=O)c1ccc2c(c1)n(C)c(=O)c(=O)n2C,i,i,i,17,i,i,76,-84
Cc1c(O)ccc2c(CN3CCN(CCO)CC3)cc(=O)oc12,i,i,i,17.4,i,i,65.6,-70.3
Cc1cc(=O)oc2c3c(cc(OCC(=O)NCCCn4ccnc4)c12)OC(C)(C)CC3,i,i,i,i,i,i,23.9,-35.7
COc1ccc(CCNc2ncnc3c2c(C)c(C)n3CCO)cc1OC,i,i,i,i,i,i,nt,nt
O=C(CN1CCN(Cc2ccc(F)cc2Cl)C1=O)NCCc1ccccc1,i,i,i,i,i,i,nt,nt
COC(=O)Nc1cc(C)nc2ccccc12,i,i,i,6.8,i,i,35,-45
CC(C)(C)N1Cc2nnn(CC3CCCCC3)c2-c2cc(F)ccc2S1(=O)=O,nt,nt,nt,nt,i,nt,nt,nt
C#CCNC(=O)C[C@H]1C[C@@]2(C(=O)OC)C(=C[C@H](C3CCCC3)O[C@@H]2C)N(Cc2ccc(Cl)cc2Cl)C1=O,nt,nt,nt,nt,i,nt,nt,nt
CCN1CCN(C(=O)c2cc(-c3cccnc3)nc3ccc(Br)cc23)CC1,i,i,i,6.6,i,i,54,-44
CCN1CCCC(Sc2nc3c([nH]2)c(=S)n(C)c(=O)n3C)C1 (stereo not given),i,i,i,i,i,i,29,-26
COC(=O)c1cc(S(=O)(=O)N2CCCN(C(C)=O)CC2)cn1C,nt,nt,nt,nt,i,nt,nt,nt
CCn1cc(C(=O)OCC(=O)N(C)Cc2ccccc2)c(=O)c2ccc(C)nc21,i,i,i,i,i,i,nt,nt
CCOc1cc2c(C#N)c(N3CCNCC3)nc(N)c2c(N)n1,i,i,i,6.47,i,i,44.8,-52.6
Cc1ccnc(NC(=S)N2CC3CN(c4cccc(C(F)(F)F)c4)CC3C2)c1 (stereo not given),nt,nt,nt,nt,i,nt,nt,nt
Nc1c2c(nc3ccn(-c4ccccc4)c(=O)c13)CCCCC2,i,i,i,i,i,i,48.7,-50
O=C(NCC1CC1)[C@@H]1C[C@H]1[C@@H](NP(=O)(c1ccccc1)c1ccccc1)c1ccccc1,i,i,i,i,i,i,i,i
Fc1ccc(-c2cc(-c3nnc4sc(-c5ccco5)nn34)[nH]n2)cc1,nt,nt,nt,nt,i,nt,nt,nt
CCCCCCCCCCOC(=O)Cn1c(COc2ccc(OC)cc2)[n+](C)c2ccccc21,nt,i,i,13,nt,i,28,-42
